Results published in ChEMBL document CHEMBL4425132, “Antibacterial and Solubility Optimization of Thiomuracin A” (J Med Chem, 2016).
Converted amounts (≈) assume the structure as drawn.

Columns and labels:
Staphylococcus aureus [1] = assay: Antimicrobial activity against Staphylococcus aureus ATCC 49951; type: functional
In short: (§1)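 MIC by CLSI broth microdilution against the strains used in the mouse infection model.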

Clostridioides difficile [2] = assay: Antimicrobial activity against Clostridium difficile ATCC 43255 infected in golden Syrian hamster assessed as animal survival at 25 mg/kg, po for 5 days dosed starting 24 hrs after infection measured for 16 days; type: functional; details: ATCC 43255, po
In short: (§2)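 Hamsters given a single subcutaneous clindamycin injection (10 mg/kg) on day -1. About 24 h later they were infected by oral gavage with ~7.5 x10^6 CFU/hamster. Inoculum was prepared from overnight plates resuspended in reinforced clostridial medium + 1% oxyrase. Oral dosing once daily for up to 5 days, 8 animals per dose. Animals observed twice daily for mortality, diarrhea and morbidity. Vehicle-only control group.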

Staphylococcus aureus [3] = assay: Antimicrobial activity against Staphylococcus aureus ATCC 49951 infected in CD1 mouse systemic infection model dosed intravenously 1 and 5 hrs after inoculation; type: functional; details: for ED50: ATCC 49951, iv
Streptococcus pyogenes = assay: Antimicrobial activity against Streptococcus pyogenes ATCC BAA-595 by broth microdilution method; type: functional
In short: (§3)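 MICs determined by CLSI broth microdilution. Broth microdilution was used for every species tested, including the anaerobe C. difficile.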

Staphylococcus aureus [4] = assay: Antimicrobial activity against methicillin-resistant Staphylococcus aureus by broth microdilution method; type: functional
In short: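 Broth microdilution MIC following CLSI methods, with broth microdilution used for all species.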

Enterococcus faecalis [5] = assay: Antimicrobial activity against Enterococcus faecalis ATCC 29212 by broth microdilution method; type: functional; in short: as §3
Enterococcus faecalis [6] = assay: Antimicrobial activity against Enterococcus faecalis NB04025; type: functional; in short: as §1
Clostridioides difficile [7] = assay: Antimicrobial activity against Clostridium difficile ATCC 43255 by broth microdilution method; type: functional; in short: as §3
Enterococcus faecalis [8] = assay: Antimicrobial activity against Enterococcus faecalis NB04025 infected in CD1 mouse systemic infection model dosed intravenously once immediately following bacterial inoculation; type: functional; details: for ED50: NB04025, iv
Enterococcus faecium = assay: Antimicrobial activity against Enterococcus faecium 7130724 by broth microdilution method; type: functional; in short: as §3
Clostridioides difficile [9] = assay: Antimicrobial activity against Clostridium difficile ATCC 43255 infected in golden Syrian hamster assessed as animal survival at 20 mg/kg, po for 5 days dosed starting 24 hrs after infection measured for 16 days; type: functional; details: ATCC 43255, po; in short: as §2
[10] = Aqueous solubility of the compound at 20 mg/ml after 24 hrs RP-HPLC based shake flask method; type: physicochemical; details: aqueous medium
In short: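 Compound samples examined for dissolution. Clear solutions were reported as >starting concentration, with pH recorded. Samples with visible particles were filtered through 0.22 µ PVDF membranes, pH recorded, and dissolved drug quantified by RP-HPLC.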

Clostridioides difficile [11] = assay: Antimicrobial activity against Clostridium difficile ATCC 43255 infected in golden Syrian hamster assessed as animal survival at 10 mg/kg, po for 5 days dosed starting 24 hrs after infection measured for 16 days; type: functional; details: ATCC 43255, po; in short: as §2
Clostridioides difficile [12] = assay: Antimicrobial activity against Clostridium difficile ATCC 43255 infected in golden Syrian hamster assessed as animal survival at 5 mg/kg, po for 5 days dosed starting 24 hrs after infection measured for 16 days; type: functional; details: ATCC 43255, po; in short: as §2
[13] = Half life in Sprague-Dawley rat at 1 mg/kg, iv by LC-MS/MS method; type: ADME, organism-based; details: in vivo
In short: (§4)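 Rats fasted overnight before dosing and for 8 hr after. Blood collected into K2-EDTA tubes and centrifuged to plasma. Plasma protein-precipitated with acetonitrile containing glyburide internal standard. Analysis by LC-MS/MS on reversed-phase C18 columns with a 5% to 95% acetonitrile gradient over ~3.5 min (0.1% formic acid in both phases).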

[14] = Volume of distribution at steady state in Sprague-Dawley rat at 1 mg/kg, iv by LC-MS/MS method; type: ADME, organism-based; details: in vivo, read-out: Vdss; in short: as §4
[15] = AUC in Sprague-Dawley rat at 1 mg/kg, iv by LC-MS/MS method; type: ADME, organism-based; details: in vivo; in short: as §4
[16] = Clearance in Sprague-Dawley rat at 1 mg/kg, iv by LC-MS/MS method; type: ADME, organism-based; details: in vivo; in short: as §4

Compound	survival at 25 mg/kg (Clostridioides difficile [2]) [%]	ED50 (Staphylococcus aureus [3]) [mg/kg]	MIC (Streptococcus pyogenes) [µg/mL]	MIC (Staphylococcus aureus [4]) [µg/mL]	MIC (Enterococcus faecalis [5]) [µg/mL]	MIC (Clostridioides difficile [7]) [µg/mL]	ED50 (Enterococcus faecalis [8]) [mg/kg]	MIC (Enterococcus faecium) [µg/mL]	solubility thermodynamic at 24 h [10] [µg/mL]	other results
Cc1sc2nc1C(=O)N[C@@H]([C@H](O)c1ccccc1)c1nc(cs1)C(=O)N[C@@H](Cc1ccc(O)cc1)C(=O)NCC(=O)N1C[C@H](O)[C@H](C)[C@H]1c1nc(cs1)-c1nc(cs1)-c1nc(-c3nc(C(N)=O)cs3)ccc1-c1nc(cs1)C(=O)N[C@H]2CC(N)=O	0	8	1 (≈ 0.795 µM)	0.25 (≈ 0.199 µM)	0.25 (≈ 0.199 µM)	< 0.008	1.5	0.5 (≈ 0.398 µM)	–	MIC (Staphylococcus aureus [1]): 1 µg/mL (≈ 0.795 µM); MIC (Enterococcus faecalis [6]): 0.125 µg/mL (≈ 0.0994 µM)
CN[C@H](CC(C)C)C(=O)N[C@H]1C(=O)N[C@@H](CC(N)=O)C(=O)N[C@H]2C(=O)N[C@H]3C(=O)N[C@H](C(=O)N[C@H](C(=O)O)c4cc(O)cc(O)c4-c4cc3ccc4O)[C@H](O)c3ccc(c(Cl)c3)Oc3cc2cc(c3O[C@@H]2O[C@H](CO)[C@@H](O)[C@H](O)[C@H]2O[C@H]2C[C@](C)(N)[C@H](O)[C@H](C)O2)Oc2ccc(cc2Cl)[C@H]1O [VANCOMYCIN]	–	1.1	–	–	–	–	7.74	–	–	survival at 20 mg/kg (Clostridioides difficile [9]): 38%
Cc1sc2nc1C(=O)N[C@@H]([C@H](O)c1ccccc1)c1nc(cs1)C(=O)N[C@@H](Cc1ccc(O)cc1)C(=O)NCC(=O)N1C[C@H](O)[C@H](C)[C@H]1c1nc(cs1)-c1nc(cs1)-c1nc(-c3nc(C(=O)NCCCCC(=O)O)cs3)ccc1-c1nc(cs1)C(=O)N[C@H]2CC(N)=O	13	–	0.125 (≈ 0.0921 µM)	0.5 (≈ 0.368 µM)	0.125 (≈ 0.0921 µM)	0.06 (≈ 0.0442 µM)	–	0.125 (≈ 0.0921 µM)	730 (≈ 538 µM)	–
Cc1sc2nc1C(=O)N[C@@H]([C@H](O)c1ccccc1)c1nc(cs1)C(=O)N[C@@H](Cc1ccc(O)cc1)C(=O)NCC(=O)N1C[C@H](O)[C@H](C)[C@H]1c1nc(cs1)-c1nc(cs1)-c1nc(-c3nc(NC(=O)O[C@H]4CC[C@H](C(=O)O)CC4)cs3)ccc1-c1nc(cs1)C(=O)N[C@H]2CC(N)=O	–	–	0.125 (≈ 0.0893 µM)	0.25 (≈ 0.179 µM)	0.125 (≈ 0.0893 µM)	0.03 (≈ 0.0214 µM)	–	0.125 (≈ 0.0893 µM)	6 (≈ 4.29 µM)	–
CCCCCCCCCC(=O)N[C@@H](Cc1c[nH]c2ccccc12)C(=O)N[C@H](CC(N)=O)C(=O)N[C@@H](CC(=O)O)C(=O)N[C@@H]1C(=O)NCC(=O)N[C@@H](CCCN)C(=O)N[C@@H](CC(=O)O)C(=O)N[C@H](C)C(=O)N[C@@H](CC(=O)O)C(=O)NCC(=O)N[C@H](CO)C(=O)N[C@@H]([C@H](C)CC(=O)O)C(=O)N[C@@H](CC(=O)c2ccccc2N)C(=O)O[C@@H]1C	–	0.21	–	–	–	–	2.6	–	–	–
Cc1sc2nc1C(=O)N[C@@H]([C@H](O)c1ccccc1)c1nc(cs1)C(=O)N[C@@H](Cc1ccc(O)cc1)C(=O)NCC(=O)N1C[C@H](O)[C@H](C)[C@H]1c1nc(cs1)-c1nc(cs1)-c1nc(-c3nc(C(=O)O)cs3)ccc1-c1nc(cs1)C(=O)N[C@H]2CC(N)=O	75	–	0.5 (≈ 0.397 µM)	2 (≈ 1.59 µM)	0.5 (≈ 0.397 µM)	0.125 (≈ 0.0993 µM)	–	0.5 (≈ 0.397 µM)	1 (≈ 0.795 µM)	–
Cc1sc2nc1C(=O)N[C@@H]([C@H](O)c1ccccc1)c1nc(cs1)C(=O)N[C@@H](Cc1ccc(O)cc1)C(=O)NCC(=O)N1C[C@H](O)[C@H](C)[C@H]1c1nc(cs1)-c1nc(cs1)-c1nc(-c3nc(C(=O)N(CCCCC(=O)O)[C@H]4CC[C@H](C(=O)O)CC4)cs3)ccc1-c1nc(cs1)C(=O)N[C@H]2CC(N)=O	–	–	0.5 (≈ 0.337 µM)	2 (≈ 1.35 µM)	1 (≈ 0.674 µM)	0.125 (≈ 0.0842 µM)	–	1 (≈ 0.674 µM)	3400 (≈ 2290 µM)	–
Cc1sc2nc1C(=O)N[C@@H]([C@H](O)c1ccccc1)c1nc(cs1)C(=O)N[C@@H](Cc1ccc(O)cc1)C(=O)NCC(=O)N1C[C@H](O)[C@H](C)[C@H]1c1nc(cs1)-c1nc(cs1)-c1nc(-c3nc(N(CCCCC(=O)O)C(=O)O[C@H]4CC[C@H](C(=O)O)CC4)cs3)ccc1-c1nc(cs1)C(=O)N[C@H]2CC(N)=O	–	–	0.125 (≈ 0.0833 µM)	0.25 (≈ 0.167 µM)	0.25 (≈ 0.167 µM)	0.06 (≈ 0.04 µM)	–	0.125 (≈ 0.0833 µM)	9700 (≈ 6470 µM)	survival at 10 mg/kg (Clostridioides difficile [11]): 63%; survival at 5 mg/kg (Clostridioides difficile [12]): 25%
Cc1sc2nc1C(=O)N[C@@H]([C@H](O)c1ccccc1)c1nc(cs1)C(=O)N[C@@H](Cc1ccc(O)cc1)C(=O)NCC(=O)N1C[C@H](O)[C@H](C)[C@H]1c1nc(cs1)-c1nc(cs1)-c1nc(-c3nc(C(=O)N[C@H]4CC[C@H](C(=O)O)CC4)cs3)ccc1-c1nc(cs1)C(=O)N[C@H]2CC(N)=O	–	3.42	0.25 (≈ 0.181 µM)	0.25 (≈ 0.181 µM)	0.125 (≈ 0.0903 µM)	0.03 (≈ 0.0217 µM)	0.71	0.125 (≈ 0.0903 µM)	750 (≈ 542 µM)	half-life [13]: 1.8 h; Activity (Staphylococcus aureus [3]): Dose-dependent effect; Vd [14]: 0.032 L/kg; Activity (Enterococcus faecalis [8]): Dose-dependent effect; AUC [15]: 13.2 µM·h; clearance [16]: 0.98 mL/min/kg; survival at 10 mg/kg (Clostridioides difficile [11]): 0%
COCc1sc2nc1C(=O)NCC(=O)N[C@@H]([C@@H](O)c1ccccc1)c1nc(cs1)-c1nc(cs1)-c1nc(-c3nc(N(CCCCC(=O)O)C(=O)O[C@H]4CC[C@H](C(=O)O)CC4)cs3)ccc1-c1nc(cs1)C(=O)N[C@@H](CC(N)=O)C1=NC(C)=C(S1)C(=O)N[C@H]2C(C)C	–	–	–	–	–	–	–	–	–	survival at 5 mg/kg (Clostridioides difficile [12]): 71 to 75%
